Reference: ChEMBL document CHEMBL1153204, “Novel purine and pyrazolo[3,4-d]pyrimidine inhibitors of PI3 kinase-alpha: Hit to lead studies” (Bioorg Med Chem Lett, 2010)
pIC50: −log10 of the molar value. Calls of active or inactive are those of the source. The rule behind the calls is not given here.

Experiments:
[1] = biological target: Phosphatidylinositol 4,5-bisphosphate 3-kinase catalytic subunit alpha isoform (Homo sapiens, UniProt P42336); test: Inhibition of GST-GRP1-fused PI3Kalpha by microtiter plate based fluorescence polarization assay
[2] = biological target: Phosphatidylinositol 4,5-bisphosphate 3-kinase catalytic subunit gamma isoform (Homo sapiens, UniProt P48736); test: Inhibition of GST-GRP1-fused PI3Kgamma by microtiter plate based fluorescence polarization assay
Outline: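 Fluorescence polarization assay monitoring PIP3 production by PI3K p110α or p110γ. IC50 values are the means of two experiments, SD ±10%.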

[3] = tested on: Caco-2; test: Antiproliferative activity against human Caco-2 cells; type: functional, cell-based
Outline: (§1)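 Growth densities of Caco-2 (colorectal), LoVo (colon) and PC3MM2 (prostate) adenocarcinoma cultures monitored after compound exposure to measure proliferation.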

[4] = tested on: LoVo; test: Antiproliferative activity against human LoVo cells; type: functional, cell-based; outline: as §1
[5] = tested on: PC-3; test: Antiproliferative activity against human PC3 cells; type: functional, cell-based; outline: as §1
[6] = biological target: Serine/threonine-protein kinase mTOR (Homo sapiens, UniProt P42345); test: Inhibition of human TOR in HEK293 cells by DELFIA; type: cell-based
Outline: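 DELFIA-format assay detecting phosphorylated His6-S6K substrate. IC50 values are the means of two experiments, SD ±10%.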

[7] = tested on: MDA-MB-361; test: Inhibition of PI3K in human MDA-MB-361 cells assessed as reduction of phosphorylated Akt (T308) level at 3 to 30 uM after 4 hrs by immunoblotting; type: cell-based
Outline: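 MDA-361 breast adenocarcinoma cells were treated in growth media for 4 h with the indicated doses, with a DMSO control. Lysates were immunoblotted for phospho-Akt T308, and for cleaved PARP as an apoptosis marker.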

[8] = Selectivity ratio of IC50 for PI3Kgamma to IC50 for PI3Kalpha
[9] = Selectivity ratio of IC50 for human TOR to IC50 for PI3Kalpha

Phosphatidylinositol 4,5-bisphosphate 3-kinase catalytic subunit gamma isoform, sequence (P48736 whole entry, the tested form may be a part, canonical isoform): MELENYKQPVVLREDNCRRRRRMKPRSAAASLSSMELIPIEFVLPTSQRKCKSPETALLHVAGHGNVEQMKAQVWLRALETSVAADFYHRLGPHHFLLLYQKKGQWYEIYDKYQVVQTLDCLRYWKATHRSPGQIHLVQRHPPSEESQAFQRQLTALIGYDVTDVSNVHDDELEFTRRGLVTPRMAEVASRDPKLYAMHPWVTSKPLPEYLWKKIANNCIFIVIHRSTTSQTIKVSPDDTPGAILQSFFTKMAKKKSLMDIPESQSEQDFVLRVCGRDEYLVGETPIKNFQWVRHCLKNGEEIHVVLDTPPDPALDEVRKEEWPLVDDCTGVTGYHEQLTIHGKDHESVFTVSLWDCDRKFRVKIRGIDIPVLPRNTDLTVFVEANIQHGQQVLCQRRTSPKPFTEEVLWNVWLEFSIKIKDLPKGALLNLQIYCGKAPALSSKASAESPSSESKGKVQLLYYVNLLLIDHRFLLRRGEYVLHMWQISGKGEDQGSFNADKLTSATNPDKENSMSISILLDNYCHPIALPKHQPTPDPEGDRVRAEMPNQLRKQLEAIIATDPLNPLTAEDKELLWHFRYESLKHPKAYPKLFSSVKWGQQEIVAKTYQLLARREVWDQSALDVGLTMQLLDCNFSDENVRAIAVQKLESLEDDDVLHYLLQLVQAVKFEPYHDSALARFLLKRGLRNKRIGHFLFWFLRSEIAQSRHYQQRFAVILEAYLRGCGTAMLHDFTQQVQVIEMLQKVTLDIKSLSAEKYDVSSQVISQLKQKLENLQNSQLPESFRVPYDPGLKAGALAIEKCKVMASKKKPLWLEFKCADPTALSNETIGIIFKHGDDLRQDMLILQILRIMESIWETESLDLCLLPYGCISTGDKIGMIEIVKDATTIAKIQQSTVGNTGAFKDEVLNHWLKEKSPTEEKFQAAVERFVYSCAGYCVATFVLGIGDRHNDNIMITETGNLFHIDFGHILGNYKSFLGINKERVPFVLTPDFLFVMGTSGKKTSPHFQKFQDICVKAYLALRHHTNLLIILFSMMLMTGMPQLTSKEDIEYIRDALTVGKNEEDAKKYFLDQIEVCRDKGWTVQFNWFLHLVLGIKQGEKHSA
Phosphatidylinositol 4,5-bisphosphate 3-kinase catalytic subunit alpha isoform, sequence (P42336 whole entry, the tested form may be a part, canonical isoform): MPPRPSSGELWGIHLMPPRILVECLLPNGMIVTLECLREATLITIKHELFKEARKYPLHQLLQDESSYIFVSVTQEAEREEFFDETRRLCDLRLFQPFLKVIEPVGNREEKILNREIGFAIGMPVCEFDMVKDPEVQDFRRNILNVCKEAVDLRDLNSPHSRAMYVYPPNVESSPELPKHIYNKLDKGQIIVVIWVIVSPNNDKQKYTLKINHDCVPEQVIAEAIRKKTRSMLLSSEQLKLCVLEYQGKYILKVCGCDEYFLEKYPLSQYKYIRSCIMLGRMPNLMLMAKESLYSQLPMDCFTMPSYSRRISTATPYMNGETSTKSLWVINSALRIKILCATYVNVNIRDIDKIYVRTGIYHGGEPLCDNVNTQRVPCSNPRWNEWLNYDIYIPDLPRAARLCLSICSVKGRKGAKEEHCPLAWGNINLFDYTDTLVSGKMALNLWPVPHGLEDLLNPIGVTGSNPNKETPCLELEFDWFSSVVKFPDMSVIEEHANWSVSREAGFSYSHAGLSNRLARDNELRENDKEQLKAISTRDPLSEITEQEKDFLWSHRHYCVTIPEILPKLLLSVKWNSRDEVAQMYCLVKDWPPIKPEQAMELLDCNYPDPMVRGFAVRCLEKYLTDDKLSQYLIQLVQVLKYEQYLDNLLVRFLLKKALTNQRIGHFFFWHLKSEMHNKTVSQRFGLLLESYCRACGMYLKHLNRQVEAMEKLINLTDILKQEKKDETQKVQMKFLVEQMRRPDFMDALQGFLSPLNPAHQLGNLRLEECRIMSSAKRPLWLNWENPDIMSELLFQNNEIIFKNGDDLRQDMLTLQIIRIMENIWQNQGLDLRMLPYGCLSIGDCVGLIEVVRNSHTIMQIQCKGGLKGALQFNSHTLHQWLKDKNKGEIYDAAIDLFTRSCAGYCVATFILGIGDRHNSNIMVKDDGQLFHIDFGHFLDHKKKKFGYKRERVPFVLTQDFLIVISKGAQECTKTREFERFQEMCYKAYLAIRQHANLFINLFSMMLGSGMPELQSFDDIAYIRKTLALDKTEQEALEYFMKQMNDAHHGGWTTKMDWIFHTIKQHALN

Compound | pIC50 [1] | pIC50 [2] | pIC50 [3] | pIC50 [4] | pIC50 [5] | pIC50 [6] | Ratio IC50 [8] | Ratio IC50 [9] | inhibition [7]
CS(=O)(=O)c1cccc(-c2nc(N3CCOCC3)c3nc[nH]c3n2)c1 | 5.41 | 5.10 | – | – | – | – | – | – | –
N#Cc1cccc(-c2nc(N3CCOCC3)c3nc[nH]c3n2)c1 | 5.54 | 5.08 | – | – | – | – | – | – | –
Oc1ccc(-c2nc(N3CCOCC3)c3nc[nH]c3n2)cc1 | 5.60 | 5.07 | – | – | – | – | – | – | –
Oc1cccc(-c2nc(N3CCOCC3)c3cnn(C4CCN(Cc5ccccc5)CC4)c3n2)c1 | – | 5.63 | 5.22 | 5.79 | 6.03 | 7.08 | – | – | –
OCc1cccc(-c2nc(N3CCOCC3)c3ncn(C4CCN(Cc5ccccc5)CC4)c3n2)c1 | – | – | 5.29 | 5.98 | 5.89 | 6.16 | – | – | Active
CS(=O)(=O)Nc1cccc(-c2nc(N3CCOCC3)c3nc[nH]c3n2)c1 | 5.36 | 5.10 | – | – | – | – | – | – | –
Oc1cccc(-c2nc(N3CCOCC3)c3cnn(C4CCNCC4)c3n2)c1 | – | 6.00 | 5.25 | 5.80 | 6.04 | – | – | – | –
OCc1ccc(-c2nc(N3CCOCC3)c3nc[nH]c3n2)cc1 | 5.54 | 5.10 | – | – | – | – | – | – | –
c1nc2c(N3CCOCC3)nc(-c3ccc4c(c3)OCCO4)nc2[nH]1 | 5.46 | 5.12 | – | – | – | – | – | – | –
c1nc2c(N3CCOCC3)nc(-c3ccsc3)nc2[nH]1 | 5.62 | 5.10 | – | – | – | – | – | – | –
Oc1cccc(-c2nc(N3CCCCC3)c3nc[nH]c3n2)c1 | 5.42 | 4.99 | – | – | – | – | – | – | –
c1cc2ccc(-c3nc(N4CCOCC4)c4nc[nH]c4n3)cc2[nH]1 | 5.63 | 5.13 | – | – | – | 6.82 | – | – | –
c1nc2c(N3CCOCC3)nc(-c3ccoc3)nc2[nH]1 | 5.42 | 4.96 | – | – | – | – | – | – | –
NC(=O)c1ccc(-c2nc(N3CCOCC3)c3nc[nH]c3n2)cc1 | 5.17 | 5.00 | – | – | – | – | – | – | –

Now from value to compound, other results behind:

pIC50 [1] | pIC50 [2] | pIC50 [3] | pIC50 [4] | pIC50 [5] | pIC50 [6] | Ratio IC50 [8] | Ratio IC50 [9] | Compound | inhibition [7]
6.61 | 5.78 | 5.24 | 5.51 | 5.03 | – | – | – | OCc1cccc(-c2nc(N3CCOCC3)c3ncn(CC4CCN(Cc5ccccc5)CC4)c3n2)c1 | –
6.70 | 5.62 | 5.19 | 5.45 | 5.13 | – | – | – | Oc1cccc(-c2nc(N3CCOCC3)c3ncn(CC4CCN(Cc5ccccc5)CC4)c3n2)c1 | –
6.18 | 5.29 | < 5.00 | 5.14 | < 5.00 | – | – | – | Oc1ccccc1-c1nc(N2CCOCC2)c2nc[nH]c2n1 | –
5.92 | 5.16 | – | – | – | – | – | – | c1nc2c(N3CCOCC3)nc(-c3ccc4c(c3)OCO4)nc2[nH]1 | –
5.75 | 5.23 | – | – | – | – | – | – | CS(=O)(=O)c1ccc(-c2nc(N3CCOCC3)c3nc[nH]c3n2)cc1 | –
6.19 | 5.17 | < 5.00 | < 5.00 | < 5.00 | – | – | – | c1csc(-c2nc(N3CCOCC3)c3nc[nH]c3n2)c1 | –
7.24 | – | 5.35 | 5.73 | 5.63 | – | 11 | > 100 | OCc1cccc(-c2nc(N3CCOCC3)c3ncn(C4CCNCC4)c3n2)c1 | –
7.19 | 6.88 | 5.39 | 5.69 | 5.82 | 6.06 | – | – | Oc1cccc(-c2nc(N3CCOCC3)c3ncn(C4CCNCC4)c3n2)c1 | –
7.10 | 4.97 | < 5.00 | 5.71 | 5.95 | – | – | – | Oc1cccc(-c2nc(N3CCOCC3)c3ncn(C4CCN(Cc5ccccc5)CC4)c3n2)c1 | –
6.63 | – | – | – | – | 5.62 | – | – | Oc1cccc(-c2nc(N3CCOCC3)c3nc[nH]c3n2)c1 | –
7.60 | 6.01 | 5.87 | 6.29 | 6.46 | 7.05 | – | – | OCc1cccc(-c2nc(N3CCOCC3)c3cnn(C4CCN(Cc5ccccc5)CC4)c3n2)c1 | –
